Measurements from ChEMBL document CHEMBL1140321, “Synthesis and biological evaluation of acyclic 3-[(2-hydroxyethoxy)methyl] analogues of antiviral furo- and pyrrolo[2,3-d]pyrimidine nucleosides” (J Med Chem, 2005).

Legend:
[1] = test system: HEL; assay: Concentration required to inhibit human cytomegalovirus strain AD169 induced cytopathogenicity in HEL cells by 50%; type: functional, cell-based
[2] = test system: HEL; assay: Concentration required to inhibit cell proliferation in HEL cells by 50%; type: functional; details: Homo sapiens
[3] = test system: HEL; assay: Concentration required to cause a microscopically visible alteration of cell morphology in HEL cells; type: functional; details: Homo sapiens
[4] = test system: HEL; assay: Concentration required to inhibit Varicella-Zoster virus (strain OKA) induced cytopathogenicity in HEL cells by 50%; type: functional, cell-based; details: Homo sapiens
[5] = test system: HEL; assay: Concentration required to inhibit vaccinia virus induced cytopathogenicity in HEL cells by 50%; type: functional, cell-based; details: Homo sapiens
[6] = test system: CCRF-CEM; assay: Concentration required to inhibit human immunodeficiency virus-1 (strain IIIb) induced cytopathogenicity in CEM cells by 50%; type: functional, cell-based
How it was run: (§1)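 Human CEM cells (~3 × 10^5 cells/cm³) were infected with 100 CCID50/mL of HIV-1(IIIB) or HIV-2(ROD) and seeded into wells with compound dilutions. After 4 days at 37 °C, HIV-induced giant-cell formation was examined microscopically and EC50 was taken as the concentration giving 50% inhibition.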

[7] = test system: HEL; assay: Concentration required to inhibit vesicular stomatitis virus induced cytopathogenicity in HEL cells by 50%; type: functional, cell-based; details: Homo sapiens
[8] = test system: HEL; assay: Concentration required to inhibit herpes simplex virus type 1 induced cytopathogenicity in HEL cells by 50%; type: functional, cell-based; details: Homo sapiens
[9] = test system: CCRF-CEM; assay: Concentration required to inhibit human immunodeficiency virus-2 (strain ROD) induced cytopathogenicity in CEM cells by 50%; type: functional, cell-based; how it was run: as §1
[10] = test system: HEL; assay: Concentration required to inhibit human cytomegalovirus strain Davis induced cytopathogenicity in HEL cells by 50%; type: functional, cell-based
[11] = test system: HEL; assay: Concentration required to inhibit herpes simplex virus type 2 induced cytopathogenicity in HEL cells by 50%; type: functional, cell-based; details: Homo sapiens
[12] = test system: HEL; assay: Concentration required to inhibit Varicella-Zoster virus (strain 07/1) induced cytopathogenicity in HEL cells by 50%; type: functional, cell-based; details: Homo sapiens
[13] = test system: HEL; assay: Concentration required to inhibit HEL cell proliferation by 50%; type: functional; details: Homo sapiens

Row | Structure (SMILES) | EC50 [1] | CC50 [2] | MCC [3] | EC50 [4] | EC50 [5] | EC50 [6] | EC50 [7] | EC50 [8] | EC50 [9] | EC50 [10] | EC50 [11] | EC50 [12] | CC50 [13]
1 | CCCCCCCCCCCc1cc2cn(COCCO)c(O)nc-2n1 | > 16 µM | 41 µM | 80 µM | 16 µM | > 40 µM | > 10 µM | > 40 µM | > 40 µM | > 10 µM | > 16 µM | > 40 µM | 10 µM | –
2 | CCCCCCCCc1cc2cn(COCCO)c(=O)nc2o1 | 31 µM | > 200 µM | ≥ 80 µM | 11 µM | > 16 µM | > 50 µM | > 16 µM | > 16 µM | > 50 µM | 10 µM | > 16 µM | > 16 µM | –
3 | CCCCCC#Cc1cc2cn(COCCO)c(=O)nc2o1 | > 20 µM | > 50 µM | ≥ 100 µM | > 50 µM | > 200 µM | > 50 µM | > 200 µM | > 200 µM | > 50 µM | 58 µM | > 200 µM | > 50 µM | –
4 | CCCCCCCCCCc1cc2cn(COCCO)c(=O)nc2o1 | > 400 µM | > 200 µM | 400 µM | > 80 µM | > 16 µM | > 250 µM | > 16 µM | > 16 µM | > 250 µM | > 80 µM | > 16 µM | > 80 µM | –
5 | CCCCCCCCCc1cc2cn(COCCO)c(=O)nc2o1 | > 400 µM | ≥ 100 µM | ≥ 16 µM | 41 µM | > 200 µM | > 250 µM | > 200 µM | > 200 µM | > 250 µM | > 400 µM | > 200 µM | 10 µM | –
6 | OCCOCn1cc2ccnc-2nc1O | > 400 µM | > 200 µM | > 400 µM | > 400 µM | > 400 µM | > 250 µM | > 400 µM | > 400 µM | > 250 µM | > 400 µM | > 400 µM | > 400 µM | –
7 | CCCCCc1cc2cn(COCCO)c(O)nc-2n1 | > 400 µM | > 200 µM | > 400 µM | > 400 µM | > 400 µM | > 250 µM | > 400 µM | > 400 µM | > 250 µM | > 400 µM | > 400 µM | > 400 µM | –
8 | CCCCC#Cc1cc2cn(COCCO)c(=O)nc2o1 | > 100 µM | > 50 µM | > 100 µM | > 50 µM | > 200 µM | > 50 µM | > 200 µM | > 200 µM | > 50 µM | > 100 µM | > 200 µM | > 50 µM | –
9 | CCCCCc1cc2cn(COCCO)c(=O)nc2o1 | > 400 µM | > 200 µM | > 400 µM | > 400 µM | > 400 µM | > 50 µM | > 400 µM | > 400 µM | > 250 µM | > 400 µM | > 400 µM | > 400 µM | –
10 | O=c1nc2occc2cn1COCCO | > 400 µM | > 200 µM | > 400 µM | > 100 µM | > 400 µM | > 250 µM | > 400 µM | > 400 µM | > 250 µM | > 400 µM | > 400 µM | > 400 µM | –
11 | CCCCCCCCC#Cc1cc2cn(COCCO)c(=O)nc2o1 | > 4 µM | 42 µM | ≥ 20 µM | > 5 µM | > 40 µM | > 10 µM | > 40 µM | > 40 µM | > 10 µM | 5.2 µM | > 40 µM | 8.5 µM | –
12 | CCCCCCCCCC#Cc1cc2cn(COCCO)c(=O)nc2o1 | > 4 µM | > 50 µM | ≥ 20 µM | 2.6 µM | > 40 µM | > 10 µM | > 40 µM | > 40 µM | > 10 µM | 5.2 µM | > 40 µM | 7.1 µM | –
13 | CCCCc1cc2cn(COCCO)c(=O)nc2o1 | > 400 µM | > 200 µM | > 400 µM | ≥ 100 µM | > 400 µM | > 250 µM | > 400 µM | > 400 µM | > 250 µM | > 400 µM | > 400 µM | > 400 µM | –
14 | CCCCCCc1cc2cn(COCCO)c(O)nc-2n1 | 400 µM | > 200 µM | > 400 µM | 206 µM | > 80 µM | > 50 µM | > 80 µM | > 80 µM | > 50 µM | 253 µM | > 80 µM | 151 µM | –
15 | CCCCCCCCCc1cc2cn(COCCO)c(O)nc-2n1 | > 16 µM | – | > 80 µM | > 16 µM | > 80 µM | > 50 µM | > 80 µM | > 80 µM | > 50 µM | > 16 µM | > 80 µM | > 16 µM | –
16 | CCCCCCCCCCCc1cc2cn(COCCO)c(=O)nc2o1 | > 16 µM | 132 µM | 80 µM | > 16 µM | > 40 µM | > 250 µM | > 40 µM | > 40 µM | > 250 µM | > 16 µM | > 40 µM | > 16 µM | –
17 | C#Cc1cn(COCCO)c(=O)[nH]c1=O | > 400 µM | – | > 400 µM | > 400 µM | > 400 µM | > 250 µM | > 400 µM | > 400 µM | > 250 µM | > 400 µM | > 400 µM | > 400 µM | > 200 µM
18 | CCCCCCCCCCc1cc2cn(COCCO)c(O)nc-2n1 | 5.1 µM | 32 µM | 80 µM | 6.4 µM | > 16 µM | > 10 µM | > 16 µM | > 16 µM | > 10 µM | 1.8 µM | > 16 µM | 5.8 µM | –
19 | CCCCCCCc1cc2cn(COCCO)c(=O)nc2o1 | > 80 µM | 140 µM | 400 µM | > 80 µM | > 200 µM | > 50 µM | > 200 µM | > 200 µM | > 50 µM | > 80 µM | > 200 µM | > 80 µM | –
20 | CCCCCCCCc1cc2cn(COCCO)c(O)nc-2n1 | > 16 µM | 65 µM | 80 µM | > 16 µM | > 80 µM | > 50 µM | > 80 µM | > 80 µM | > 50 µM | > 16 µM | > 80 µM | > 16 µM | –
21 | CCCCCCCc1cc2cn(COCCO)c(O)nc-2n1 | > 400 µM | 119 µM | ≥ 400 µM | 149 µM | > 200 µM | > 250 µM | > 200 µM | > 200 µM | > 250 µM | 400 µM | > 200 µM | 156 µM | –
22 | CCCCCCC#Cc1cc2cn(COCCO)c(=O)nc2o1 | 40 µM | > 50 µM | > 200 µM | 100 µM | > 200 µM | > 50 µM | > 200 µM | > 200 µM | – | > 20 µM | > 200 µM | 100 µM | –
23 | CCCCc1cc2cn(COCCO)c(O)nc-2n1 | > 400 µM | > 200 µM | > 400 µM | > 400 µM | > 400 µM | > 250 µM | > 400 µM | > 400 µM | > 250 µM | > 400 µM | > 400 µM | > 400 µM | –
24 | CCCCCCCC#Cc1cc2cn(COCCO)c(=O)nc2o1 | > 20 µM | > 50 µM | 200 µM | > 20 µM | > 40 µM | > 10 µM | > 40 µM | > 40 µM | > 10 µM | > 20 µM | > 40 µM | > 20 µM | –
25 | CCCCCCc1cc2cn(COCCO)c(=O)nc2o1 | > 80 µM | > 200 µM | ≥ 400 µM | 173 µM | > 16 µM | > 50 µM | > 16 µM | > 16 µM | > 50 µM | > 80 µM | > 16 µM | 151 µM | –
26 | O=c1[nH]c(=O)n([C@H]2C[C@H](O)[C@@H](CO)O2)cc1/C=C/Br [BRIVUDINE] | > 100 µM | ≥ 400 µM | > 400 µM | 0.03 µM | 60 µM | > 50 µM | > 500 µM | 0.16 µM | > 50 µM | > 100 µM | 300 µM | > 108 µM | –
